This note sets out measurements from ChEMBL document CHEMBL1148328, “Synthesis and structure-activity relationships of parasiticidal thiosemicarbazone cysteine protease inhibitors against Plasmodium falciparum, Trypanosoma brucei, and Trypanosoma cruzi” (J Med Chem, 2004).

Assay [1] deals with Trypanosoma brucei rhodesiense. Put plainly: Effective dose required to inhibit Trypanosoma brucei rhodesiense in culture. The settings on record: read-out: ED50 (the source's name). Type of assay: functional. The method in brief:
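T. b. rhodesiense grown at 37 °C, 5% CO2 in HMI-9 with 10% FBS and 10% Serum Plus, seeded at 10⁴ cells/mL. Inhibitor serially diluted directly in culture from the top concentration down to 1 nM. Exposure 48 h at 37 °C. Viability read as ATP content by CellTiter-Glo luminescence after 5 min shaking at room temperature, or by hemacytometer count.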

For a further assay, the target named is Rhodesain (Trypanosoma brucei rhodesiense, UniProt Q95PM0). Kind of assay: Inhibition of rhodesain from Trypanosoma brucei rhodesiense. The essentials:
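Recombinant rhodesain (3 nM) preincubated 5 min at room temperature with 0.5–10 µM inhibitor in 100 mM sodium acetate pH 5.5, 5 mM DTT, 0.7% DMSO final. Z-Phe-Arg-AMC then added (20 µM final) and fluorescence rise followed at ex 355/em 460. IC50 read graphically from linear portion of inhibition vs log[I], seven concentrations, at least two in linear range.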

The nature of assay [2]: Survival of infected cells against Trypanosoma cruzi in days at a dose of 5 uM; Toxicity = None.
The next assay concerns Plasmodium falciparum. Kind of assay: Effective inhibition of Plasmodium falciparum. Type of assay: functional. The settings on record: read-out: ED50 (the source's name). The method in brief:
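W2-strain parasites at 1% parasitemia and 2% hematocrit, run in duplicate. Inhibitor diluted from DMSO stocks in 1:5 steps to final 10 μM, 2000, 400, 80, 16 and 3.2 nM. Cultures kept 2 days at 37 °C, then washed and fixed in 1% formaldehyde/PBS. Parasitemia measured by flow cytometry with YOYO-1 DNA stain.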

The target of the next assay is T1, Falcipain 2 (Plasmodium falciparum, UniProt Q9N6S8).
T1 sequence (Q9N6S8 whole entry): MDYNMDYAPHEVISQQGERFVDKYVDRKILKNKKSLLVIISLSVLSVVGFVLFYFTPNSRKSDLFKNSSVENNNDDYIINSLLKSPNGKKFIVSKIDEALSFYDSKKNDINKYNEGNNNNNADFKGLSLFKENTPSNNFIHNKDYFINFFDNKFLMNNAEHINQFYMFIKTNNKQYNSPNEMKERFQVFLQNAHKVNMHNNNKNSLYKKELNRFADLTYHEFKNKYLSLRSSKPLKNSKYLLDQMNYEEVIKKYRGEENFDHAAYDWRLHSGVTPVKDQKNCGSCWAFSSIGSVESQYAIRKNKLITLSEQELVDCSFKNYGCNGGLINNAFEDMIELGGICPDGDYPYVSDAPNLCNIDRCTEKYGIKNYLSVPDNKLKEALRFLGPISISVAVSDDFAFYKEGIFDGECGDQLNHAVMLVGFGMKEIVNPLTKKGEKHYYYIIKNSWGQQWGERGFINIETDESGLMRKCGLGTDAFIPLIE
Kind of assay: Inhibition of falcipain2 from Plasmodium falciparum. The method in brief:
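Recombinant falcipain-2 preincubated 30 min at room temperature with inhibitor in 100 mM sodium acetate pH 5.5 with 10 mM DTT, DMSO at most 1%. Z-Leu-Arg-AMC then added to 25 μM final, and fluorescence monitored 15 min at room temperature. IC50 taken from plots of percent activity against compound concentration.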

The target of another assay is Cruzipain (Trypanosoma cruzi, UniProt P25779). Kind of assay: Inhibition of cruzain from Trypanosoma cruzi. The essentials: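 Recombinant cruzain (2 nM) preincubated 5 min at room temperature with 0.5–10 μM inhibitor in 100 mM sodium acetate pH 5.5 with 5 mM DTT, 0.7% DMSO. Reaction started with Z-Phe-Arg-AMC at 20 μM final (Km 1 μM), followed by fluorescence at ex 355/em 460. IC50 read graphically from inhibition vs log[I], seven concentrations with at least two in the linear range.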

Assay [3] is described as follows: Survival of infected cells against Trypanosoma cruzi in days at a dose of 5 uM; Toxicity = Toxic.

Chain of Cruzipain (P25779 whole entry): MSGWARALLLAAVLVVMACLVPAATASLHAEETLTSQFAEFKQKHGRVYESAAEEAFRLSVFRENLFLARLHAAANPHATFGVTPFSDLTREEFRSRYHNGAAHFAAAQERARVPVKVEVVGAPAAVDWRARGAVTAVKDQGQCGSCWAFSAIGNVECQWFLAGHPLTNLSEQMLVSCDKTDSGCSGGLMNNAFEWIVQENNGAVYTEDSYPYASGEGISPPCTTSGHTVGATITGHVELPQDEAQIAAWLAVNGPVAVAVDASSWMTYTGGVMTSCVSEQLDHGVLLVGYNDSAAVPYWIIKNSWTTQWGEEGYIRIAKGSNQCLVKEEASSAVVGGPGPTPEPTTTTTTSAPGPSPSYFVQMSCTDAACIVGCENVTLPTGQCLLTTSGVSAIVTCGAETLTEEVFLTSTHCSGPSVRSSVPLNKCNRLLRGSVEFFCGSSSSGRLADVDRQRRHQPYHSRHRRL
Chain of Rhodesain (Q95PM0 whole entry): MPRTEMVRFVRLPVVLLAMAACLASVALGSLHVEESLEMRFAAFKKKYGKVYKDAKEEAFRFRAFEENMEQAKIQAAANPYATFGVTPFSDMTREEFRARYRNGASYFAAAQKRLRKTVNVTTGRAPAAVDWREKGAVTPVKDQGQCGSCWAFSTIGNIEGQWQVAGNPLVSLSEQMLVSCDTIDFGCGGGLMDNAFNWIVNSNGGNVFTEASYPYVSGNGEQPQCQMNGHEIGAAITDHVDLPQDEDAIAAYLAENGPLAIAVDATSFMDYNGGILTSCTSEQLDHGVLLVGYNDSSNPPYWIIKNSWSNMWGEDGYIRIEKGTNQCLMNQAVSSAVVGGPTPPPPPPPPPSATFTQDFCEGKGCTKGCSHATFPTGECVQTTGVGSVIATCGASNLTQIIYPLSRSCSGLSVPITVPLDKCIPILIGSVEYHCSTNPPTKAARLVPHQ

Regarding `C/C(=N\N=C(\N)S)c1ccc(Nc2ccccc2)cc1`, the EC50 in assay [1] worked out at 4.5 µM; in the assay on Plasmodium falciparum it was 9900 nM. In addition, the concentration for half-maximal inhibition (IC50) against Rhodesain was 18000 nM; at Falcipain 2, > 20 µM; against Cruzipain, > 20 µM. For the same compound, the Survival in assay [2] was 43 days.

In the case of `C/C(=N\N=C(\N)S)c1cccc(-c2ccccc2)c1`, the EC50 in assay [1] turned out to be 12 µM. The values for the IC50 at Rhodesain and against Cruzipain were 1100 nM and 8 µM, respectively. The Survival in assay [2] is 43 days.

`CS/C(S)=N/N=C(\C)c1cccc(Br)c1` registered a Survival in assay [3] of 7 days. Moreover, in assay [1], the EC50 was 10 µM. Also, the half-inhibitory concentration (IC50) is > 20000 nM on Rhodesain and > 20 µM on Cruzipain.

As for `C/C(=N/N=C(/N)S)c1cccc(/C(C)=N/N=C(/N)S)c1`, the EC50 in assay [1] was > 20 µM. The figures for the IC50 against Rhodesain and at Cruzipain were 330 nM and 5 µM, respectively. The same compound displayed a Survival in assay [2] of 5 days.

In the case of `C/C(=N\N=C(/S)N1CCCCC1)c1cccc(Br)c1`, the EC50 in assay [1] stood at 3 µM. In addition, the half-maximal inhibitory concentration (IC50) came out at 4000 nM against Rhodesain and 5 µM at Cruzipain. In addition, in assay [2], the Survival was 5 days.

In turn, `C/C(=N\N=C(\N)S)c1cccc(Oc2ccccc2)c1` yielded a Survival in assay [3] of 27 days. Besides, in assay [1], the EC50 is 6 µM. The concentration for half-maximal inhibition (IC50) at Rhodesain turned out to be 550 nM; on Cruzipain it was 10 µM.

On to `CCN(CC)/C(S)=N/N=C(\C)c1cccc(Br)c1`, for which the EC50 in assay [1] came out at 3 µM. Further, the values for the IC50 against Rhodesain and against Cruzipain were 1800 nM and 5 µM, respectively. Further, the Survival in assay [2] is 5 days.

In assay [3], `C/C(=N\N=C(\N)S)c1ccc(Oc2ccccc2)cc1` registered a Survival of 28 days. Besides, the EC50 in assay [1] was determined as 3 µM. The 50% inhibitory concentration (IC50) on Rhodesain came to 8000 nM; against Cruzipain, 10 µM.

With `C/C(=N\N=C(\N)S)c1cccc(Nc2ccccc2)c1`, the EC50 in assay [1] stood at 8 µM. In addition, the figures for the IC50 against Rhodesain and against Cruzipain were 800 nM and > 20 µM, respectively. This compound showed a Survival in assay [2] of 43 days.

Take `C/C(=N\N=C(\N)S)c1ccc(-c2ccccc2)cc1`: the Survival in assay [3] stood at 8 days. Also, the EC50 in assay [1] is 10 µM; in the assay with Plasmodium falciparum, > 20000 nM. Further, the figures for the IC50 on Rhodesain, on Falcipain 2 and against Cruzipain were 90 nM, 10 µM and 5 µM, respectively.

For `C/C(=N/N=C(/N)S)c1cccc(/C(C)=N/N=C(/N)S)n1`, in the assay on Plasmodium falciparum, the EC50 amounted to 30 nM. The IC50 on Falcipain 2 was > 20 µM.

Consider `C/C(=N\N=C(/S)N1CCN(C)CC1)c1cccc(Br)c1`, for which the Survival in assay [3] was 14 days. The EC50 in assay [1] amounted to 2 µM; in the assay on Plasmodium falciparum, 4000 nM. Moreover, the values for the IC50 against Rhodesain, at Falcipain 2 and at Cruzipain were 4000 nM, > 20 µM and 5 µM, respectively.

With `C/C(=N\NC(N)=S)c1ccccn1`, the EC50 was 4 µM in assay [1] and 80 nM with Plasmodium falciparum. Further, the figures for the half-maximal inhibitory concentration (IC50) on Rhodesain, at Falcipain 2 and against Cruzipain were > 20000 nM, > 20 µM and > 20 µM, respectively. Besides, the Survival in assay [2] came out at 43 days.

Take `CS/C(S)=N/N=C(\C)c1ccccn1`: the EC50 in assay [1] was 0.3 µM; with Plasmodium falciparum, 30 nM. Also, the IC50 on Rhodesain was > 20000 nM; at Falcipain 2 it was > 20 µM.

With `C/C(=N\N=C(\N)S)c1cccc(Br)c1`, the EC50 in assay [1] was > 20 µM. Further, the results for the IC50 at Rhodesain and at Cruzipain were 50 nM and 0.06 µM, respectively. In assay [2], the Survival was 43 days.
